In ChEMBL document CHEMBL4118103, “Synthesis and Bioactivity Investigation of the Individual Components of Cyclic Lipopeptide Antibiotics” (J Med Chem, 2018):
In brackets after ≈: the same amount, converted by molar mass. Bridge positions count the residues as written; N and C are the ends. Square brackets hold non-standard residues; d marks the D form. Peptide text beside a SMILES is read from it. * marks the point of attachment. X1 = CC[C@H](C)CCCCC(=O)*; dDab = NCC[C@@H](N)C(=O)O; Dab = NCC[C@H](N)C(=O)O; Nva = CCC[C@H](N)C(=O)O

Columns and labels:
Klebsiella pneumoniae [1] = experiment: Antibacterial activity against extended-spectrum beta-lactamase producing Klebsiella pneumoniae 700603 after 18 hrs by agar dilution method; format: functional; conditions: Klebsiella pneumoniae, 700603, 18 h
Procedure, shortened: (§1)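 Serial two-fold agar dilution per CLSI; bacteria cultured in Mueller-Hinton broth, inoculum about 10^4 cfu/spot; final concentrations 0.03-128 µg/mL; plates incubated 35 °C for 18 h. MIC = lowest concentration preventing visible growth; representative of at least two independent experiments, a third run when the two disagreed.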

Escherichia coli [2] = experiment: Antibacterial activity against extended-spectrum beta-lactamase producing Escherichia coli isolate 14-11 after 18 hrs by agar dilution method; format: functional; conditions: isolate 14-11, 18 h; procedure, shortened: as §1
Acinetobacter baumannii = experiment: Antibacterial activity against Acinetobacter baumannii ATCC 19606 after 18 hrs by agar dilution method; format: functional; conditions: ATCC 19606 = CIP 70.34 = JCM 6841, 18 h; procedure, shortened: as §1
Klebsiella pneumoniae [3] = experiment: Antibacterial activity against NDM-1 producing Klebsiella pneumoniae ATCC BAA-2146 after 18 hrs by agar dilution method; format: functional; conditions: ATCC BAA-2146, 18 h; procedure, shortened: as §1
Pseudomonas aeruginosa = experiment: Antibacterial activity against Pseudomonas aeruginosa ATCC 27853 after 18 hrs by agar dilution method; format: functional; conditions: ATCC 27853, 18 h; procedure, shortened: as §1
Escherichia coli [4] = experiment: Antibacterial activity against Escherichia coli ATCC 25922 after 18 hrs by agar dilution method; format: functional; conditions: ATCC 25922, 18 h; procedure, shortened: as §1
[5] = Acute toxicity in iv dosed ICR mouse assessed as survival measured daily for 7 days; format: organism-based; conditions: in vivo
Procedure, shortened: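 ICR mice, 18 to 22 g, 4 weeks old, 10 per group (5 male, 5 female). Four to five intravenous dose groups per compound. Survival recorded daily for 7 days. LD50 (dose per kg body weight lethal to 50%) calculated by the Bliss method. LD50 values compared by one-way ANOVA.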

[6] = Cytotoxicity against African green monkey Vero cells after 72 hrs by MTT assay; format: cell-based; conditions: chlorocebus sabaeus, Vero cells
Procedure, shortened: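 Vero cells seeded at 2x10^3 cells/well, incubated 24 h at 37 °C, 5% CO2, then exposed to compound 72 h; MTT added for 2 h, medium removed, formazan dissolved in DMSO, absorbance read at 570 nm. Viability relative to untreated cells (100%); CC50 as mean ± SD of three independent experiments, each in triplicate.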

Mus musculus [7] = experiment: Nephrotoxicity in ICR mouse assessed as pale tubular casts at 2.5 mg/kg, iv bid for 7 days measured after 2 hrs post last dose by hematoxylin and eosin staining based assay; format: toxicity, organism-based; conditions: in vivo
Procedure, shortened: (§2)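 ICR mice, 18-22 g, 4 weeks old, n=8 per group (4 male, 4 female); component in saline (0.25 mg/mL, kept at 4 °C) given iv at 2.5 mg/kg twice daily, 8 h apart, for 7 days. Kidneys taken 2 h after last dose, formalin-fixed, paraffin-embedded, sectioned, H&E stained and examined by light microscopy; saline controls included.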

Mus musculus [8] = experiment: Nephrotoxicity in ICR mouse assessed as tubular dilation at 2.5 mg/kg, iv bid for 7 days measured after 2 hrs post last dose by hematoxylin and eosin staining based assay; format: toxicity, organism-based; conditions: in vivo; procedure, shortened: as §2
Mus musculus [9] = experiment: Nephrotoxicity in ICR mouse assessed as induction of prominent nuclei at 2.5 mg/kg, iv bid for 7 days measured after 2 hrs post last dose by hematoxylin and eosin staining based assay; format: toxicity, organism-based; conditions: in vivo; procedure, shortened: as §2

| SMILES | MIC (Klebsiella pneumoniae [1]) [µg/mL] | MIC (Escherichia coli [2]) [µg/mL] | MIC (Acinetobacter baumannii) [µg/mL] | MIC (Klebsiella pneumoniae [3]) [µg/mL] | MIC (Pseudomonas aeruginosa) [µg/mL] | MIC (Escherichia coli [4]) [µg/mL] | LD50 at 168 h [5] [mg/kg] | CC50 at 72 h [6] [µg/mL] | Activity (Mus musculus [7]) | Activity (Mus musculus [8]) | Activity (Mus musculus [9]) |
| --- | --- | --- | --- | --- | --- | --- | --- | --- | --- | --- | --- |
| CC[C@H](C)[C@@H]1NC(=O)[C@@H](CC(C)C)NC(=O)[C@H](CCN)NC(=O)[C@@H](NC(=O)[C@H](CCN)NC(=O)[C@@H](NC(=O)[C@H](CCN)NC(=O)CCCCC(C)C)[C@@H](C)O)CCNC(=O)[C@H]([C@@H](C)O)NC(=O)[C@H](CCN)NC(=O)[C@H](CCN)NC1=O | 0.5 (≈ 0.433 µM) | 0.5 (≈ 0.433 µM) | 1 (≈ 0.865 µM) | 1 (≈ 0.865 µM) | 2 (≈ 1.73 µM) | 1 (≈ 0.865 µM) | 12.9 | 199 (≈ 172 µM) |  |  |  |
| CC(C)CCCCC(=O)N[C@@H](CCN)C(=O)N[C@H](C(=O)N[C@@H](CCN)C(=O)N[C@H]1CCNC(=O)[C@H]([C@@H](C)O)NC(=O)[C@H](CCN)NC(=O)[C@H](CCN)NC(=O)[C@H]([C@@H](C)O)NC(=O)[C@@H](CC(C)C)NC(=O)[C@H](CCN)NC1=O)[C@@H](C)O | 0.5 (≈ 0.437 µM) | 0.25 (≈ 0.219 µM) | 1 (≈ 0.875 µM) | 0.5 (≈ 0.437 µM) | 0.5 (≈ 0.437 µM) | 0.5 (≈ 0.437 µM) | 13 | 276 (≈ 241 µM) | Non-Toxic | Non-Toxic | Non-Toxic |
| CC[C@H](C)CCCCC(=O)N[C@@H](CCN)C(=O)N[C@H](C(=O)N[C@@H](CCN)C(=O)N[C@H]1CCNC(=O)[C@H]([C@@H](C)O)NC(=O)[C@H](CCN)NC(=O)[C@H](CCN)NC(=O)[C@H]([C@@H](C)O)NC(=O)[C@@H](CC(C)C)NC(=O)[C@H](CCN)NC1=O)[C@@H](C)O (X1-[Dab]T[Dab][Dab][Dab][dL]T[Dab][Dab]T; lactam 4-C) | 0.25 (≈ 0.216 µM) | ≤ 0.03 | 0.5 (≈ 0.432 µM) | 0.5 (≈ 0.432 µM) | 1 (≈ 0.864 µM) | 0.25 (≈ 0.216 µM) | 11.4 | 96 (≈ 82.9 µM) |  |  |  |
| CCC[C@@H]1NC(=O)[C@@H](CC(C)C)NC(=O)[C@H](CCN)NC(=O)[C@@H](NC(=O)[C@H](CCN)NC(=O)[C@@H](NC(=O)[C@H](CCN)NC(=O)CCCC[C@@H](C)CC)[C@@H](C)O)CCNC(=O)[C@H]([C@@H](C)O)NC(=O)[C@H](CCN)NC(=O)[C@H](CCN)NC1=O (X1-[Dab]T[Dab][Dab][Dab][dL][Nva][Dab][Dab]T; lactam 4-C) | 2 (≈ 1.73 µM) | 1 (≈ 0.865 µM) | 1 (≈ 0.865 µM) | 1 (≈ 0.865 µM) | 1 (≈ 0.865 µM) | 1 (≈ 0.865 µM) |  | 109 (≈ 94.3 µM) |  |  |  |
| CC[C@H](C)CCCCC(=O)N[C@@H](CCN)C(=O)N[C@H](C(=O)N[C@H](CCN)C(=O)N[C@H]1CCNC(=O)[C@H]([C@@H](C)O)NC(=O)[C@H](CCN)NC(=O)[C@H](CCN)NC(=O)[C@H]([C@@H](C)O)NC(=O)[C@@H](CC(C)C)NC(=O)[C@H](CCN)NC1=O)[C@@H](C)O (X1-[Dab]T[dDab][Dab][Dab][dL]T[Dab][Dab]T; lactam 4-C) | 1 (≈ 0.864 µM) | 1 (≈ 0.864 µM) | 1 (≈ 0.864 µM) | 1 (≈ 0.864 µM) | 1 (≈ 0.864 µM) | 0.5 (≈ 0.432 µM) |  | 145 (≈ 125 µM) |  |  |  |
| CC[C@H](C)CCCCC(=O)N[C@@H](CCN)C(=O)N[C@H](C(=O)N[C@H](CO)C(=O)N[C@H]1CCNC(=O)[C@H]([C@@H](C)O)NC(=O)[C@H](CCN)NC(=O)[C@H](CCN)NC(=O)[C@H]([C@@H](C)O)NC(=O)[C@@H](CC(C)C)NC(=O)[C@H](CCN)NC1=O)[C@@H](C)O (X1-[Dab]T[dS][Dab][Dab][dL]T[Dab][Dab]T; lactam 4-C) | 1 (≈ 0.874 µM) | 0.25 (≈ 0.218 µM) | 0.06 (≈ 0.0524 µM) | 0.5 (≈ 0.437 µM) | 2 (≈ 1.75 µM) | 0.12 (≈ 0.105 µM) |  | 189 (≈ 165 µM) |  |  |  |
